Laboratory results from the RNAGym collection of RNA variant scans (doi:10.1126/science.aae0568).
Variants at the floor of the assay were thinned out.

B1: tRNA (parent)
chain: GUUCCGUUGGCGUAAUGGUAACGCGUCUCCCUCCUAAGGAGAAGACUGCGGGUUCGAGUCCCGUACGGAACG

Variants of: B1
Test: yeast fitness relative to wild type (ratio to wild type); higher = fitter; tRNA-Arg(CCU), competitive growth, 37 C, YPD
Procedure, shortened: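 Variants of the tRNA-Arg(CCU) gene, chemically synthesised with a 3% per-site mutation rate at 69 sites, were placed at the native genomic locus in Saccharomyces cerevisiae. The pooled strains were competed in YPD at 37°C for 24 hours in six parallel replicates. Gene amplicons from the start population and from each end population were read by 100-nucleotide paired-end sequencing. Darwinian fitness relative to wild type came from changes in genotype frequencies; genotypes needed ≥ 100 starting reads, and estimates < 0.5 were set to 0.5.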

Compared with U13A G48A, U13C C24G U26A C55G C66A is lower in yeast fitness: 1.03 for the first, 0.561 for the second.

Going from U13A C24U U59C G67A to U13A A57U, the yeast fitness rises from at most 0.5 to 0.681.

Compared with U13A C46G G63C C66A, U13A G38C G58C is higher in yeast fitness: at most 0.5 for the first, 0.798 for the second.

U13A A42U A57C C61U A65U and U13A C27A A36C A42U U64G cannot be ordered by yeast fitness: at most 0.5 for the first, at most 0.5 for the second.

First: U13C G48A
Second: G12C U32G A40U A57U A65U
The yeast fitness of the first is higher: 0.853 for the first, 0.568 for the second.

First: G12C U16C A42C C49U
Second: U13A C27G A42U
The yeast fitness of the first is lower: 0.594 for the first, 0.671 for the second.

First: U13A G25C
Second: U13C A36U U64C
The yeast fitness of the first is higher: 1.04 for the first, at most 0.5 for the second.

U13A A20C C34U G50C A69U and U13C A14G C24G G52A C55G A69U cannot be ordered by yeast fitness: at most 0.5 for the first, at most 0.5 for the second.

G12C U26C A37G and U13A A15G C22G C24U G44A U53G cannot be ordered by yeast fitness: at most 0.5 for the first, at most 0.5 for the second.

Compared with U13A A43G A45G G50C C60A A69C, U13A G52A C55U is lower in yeast fitness: 0.534 for the first, at most 0.5 for the second.

First: U13A C24U C55G
Second: U13C C22A U32A A36G A43U
The yeast fitness of the first is higher: 0.537 for the first, at most 0.5 for the second.

Going from U13C G67C to U13C G67A, the yeast fitness rises from 0.771 to 0.848.

Going from U13C G50U to G12C U19A C27G, the yeast fitness falls from 0.81 to 0.692.

Compared with U13C G18A A43U, U13C A57U C62U is lower in yeast fitness: 0.627 for the first, at most 0.5 for the second.

Going from U13C G58A to U13C G58C, the yeast fitness rises from 0.891 to 0.922.

Going from U13A C22G C31G C61A to U13A C31G C46G A69C, the yeast fitness falls from 0.512 to at most 0.5.

Going from U13C G51A A65C to U13C A15G G39A, the yeast fitness rises from at most 0.5 to 0.593.

Compared with U13A C30U, U13A C30G is lower in yeast fitness: 0.802 for the first, 0.584 for the second.

Compared with U13C A43U G56A, U13A C34U A36G is lower in yeast fitness: 0.797 for the first, at most 0.5 for the second.

G12C U32G C33G G48C and G12U G23A A36G G39A cannot be ordered by yeast fitness: at most 0.5 for the first, at most 0.5 for the second.

First: U13A A21C C24A G25C C66G
Second: U13C G38A C49U
The yeast fitness of the first is higher: 0.512 for the first, at most 0.5 for the second.

U13C C31U G50C and U13C A20C A40G cannot be ordered by yeast fitness: at most 0.5 for the first, at most 0.5 for the second.

Compared with U13C C22G G68U, U13C C22G G68C is higher in yeast fitness: at most 0.5 for the first, 0.542 for the second.

Going from U13A C30U C55G G58C to U13C G25A C33G G41C C61G A65U, the yeast fitness falls from 0.56 to at most 0.5.

Compared with U13C A57U, U13A G17A U32A is lower in yeast fitness: 0.753 for the first, at most 0.5 for the second.

Going from U13A G23A A36C G38A C60G C62G to U13C A20G G39A G48C, the yeast fitness falls from 0.557 to at most 0.5.

U13C G23C C62A and U13A G23C C49A U64G cannot be ordered by yeast fitness: at most 0.5 for the first, at most 0.5 for the second.

First: U13C G18C G50C A57U C62U
Second: U13A A15G C22G U28A
The yeast fitness of the first is lower: 0.578 for the first, 0.619 for the second.

First: U13C C31U A69U
Second: U13C A21G C31G U47C
The yeast fitness of the first is higher: 0.835 for the first, 0.555 for the second.

Going from U13C A57U U59A A69G to U13A C29G A43G G67A, the yeast fitness falls from 0.561 to at most 0.5.

First: U13A A42U A70G
Second: U13C A15U C27U A69U
The yeast fitness of the first is higher: 0.745 for the first, at most 0.5 for the second.

Compared with U13A A36G G56A, U13C C31U A57G U64A C66A A69C is lower in yeast fitness: 0.679 for the first, at most 0.5 for the second.

First: U13C C24G G67C
Second: U13A C62U
The yeast fitness of the first is lower: at most 0.5 for the first, 1.05 for the second.

Going from U13A G50U G68C to G12C U32C A65G, the yeast fitness rises from 0.515 to 0.569.

Going from U13C G58C A69U to U13C A21C G50A, the yeast fitness falls from 0.7 to 0.509.

First: U13A G41A G67A
Second: U13A C22U A37G
The yeast fitness of the first is higher: 0.546 for the first, 0.533 for the second.

Going from U13C G23C A36C G39A to U13A C33G A37G, the yeast fitness falls from 0.611 to at most 0.5.

U13A A14C C22A G48C A69U and U13C C27U C31A U35C C55G C66U A70C cannot be ordered by yeast fitness: at most 0.5 for the first, at most 0.5 for the second.

Going from U13A A15G A65G to U13C C49A, the yeast fitness falls from 0.877 to 0.795.

Compared with U13A G18A A69U, U13A C24G U28A C30U C31G G41C G56A A57C is lower in yeast fitness: 0.618 for the first, at most 0.5 for the second.

Compared with U13C A65G, U13A C29U is lower in yeast fitness: 0.956 for the first, 0.786 for the second.

For U13A U16A A43C, the yeast fitness was 0.564.
